Reference: the M2OR odorant receptor database

Assays:
Settings in all cases: stereoisomer not certain
OR7D4 (Homo sapiens) = target: T1, OR7D4 (Homo sapiens) (UniProt Q8NG98)
T1 sequence (whole entry): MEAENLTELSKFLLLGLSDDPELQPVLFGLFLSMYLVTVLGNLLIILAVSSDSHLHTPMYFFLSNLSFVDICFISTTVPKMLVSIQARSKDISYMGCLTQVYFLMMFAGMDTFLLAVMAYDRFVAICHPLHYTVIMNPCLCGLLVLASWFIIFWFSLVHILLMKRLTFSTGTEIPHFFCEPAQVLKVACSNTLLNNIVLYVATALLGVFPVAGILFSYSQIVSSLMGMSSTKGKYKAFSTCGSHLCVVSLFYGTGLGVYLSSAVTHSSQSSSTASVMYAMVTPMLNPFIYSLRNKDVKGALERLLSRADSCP
Method in brief: (§1)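 Each entry records the cell line, G-protein, co-transfected protein and tags used. Methods varied with the source, often transient luciferase assays in mammalian cell lines. A receptor–molecule pair is called responsive (active) if the original authors judged its signal statistically different from baseline and non-responsive (inactive) otherwise.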

OR7D4 = system: OR7D4
Chain of OR7D4 (as listed by the source): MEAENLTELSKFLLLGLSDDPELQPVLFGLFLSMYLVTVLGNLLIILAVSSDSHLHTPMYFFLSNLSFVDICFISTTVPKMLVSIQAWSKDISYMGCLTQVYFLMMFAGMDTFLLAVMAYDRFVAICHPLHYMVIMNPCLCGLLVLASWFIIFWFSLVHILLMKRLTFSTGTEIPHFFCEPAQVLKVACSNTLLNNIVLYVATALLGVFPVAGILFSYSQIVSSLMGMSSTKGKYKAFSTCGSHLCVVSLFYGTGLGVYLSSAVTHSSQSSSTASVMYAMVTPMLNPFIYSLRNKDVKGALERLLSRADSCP
Method in brief: as §1

OR6X1 (Homo sapiens) = OR6X1 (Homo sapiens) (UniProt Q8NH79)
Chain of OR6X1 (Homo sapiens) (Q8NH79 whole entry): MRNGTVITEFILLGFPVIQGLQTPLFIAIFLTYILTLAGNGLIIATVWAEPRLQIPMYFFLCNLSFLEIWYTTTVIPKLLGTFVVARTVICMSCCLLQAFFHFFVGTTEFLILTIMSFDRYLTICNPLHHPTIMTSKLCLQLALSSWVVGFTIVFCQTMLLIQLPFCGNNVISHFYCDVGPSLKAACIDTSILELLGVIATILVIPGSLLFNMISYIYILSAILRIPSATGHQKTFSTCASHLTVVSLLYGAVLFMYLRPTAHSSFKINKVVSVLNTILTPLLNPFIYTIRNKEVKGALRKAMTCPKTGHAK
Method in brief: as §1

OR6Y1 (Homo sapiens) = OR6Y1 (Homo sapiens) (UniProt Q8NGX8)
Chain of OR6Y1 (Homo sapiens) (Q8NGX8 whole entry): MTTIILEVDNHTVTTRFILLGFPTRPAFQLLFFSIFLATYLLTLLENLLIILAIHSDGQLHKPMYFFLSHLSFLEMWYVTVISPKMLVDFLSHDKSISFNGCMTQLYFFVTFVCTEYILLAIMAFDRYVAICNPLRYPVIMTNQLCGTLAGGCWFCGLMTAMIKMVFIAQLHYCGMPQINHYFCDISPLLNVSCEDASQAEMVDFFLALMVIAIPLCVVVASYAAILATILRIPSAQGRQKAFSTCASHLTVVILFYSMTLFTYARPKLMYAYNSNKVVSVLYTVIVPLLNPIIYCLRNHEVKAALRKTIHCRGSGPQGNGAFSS
Method in brief: as §1

OR7A10 (Homo sapiens) = OR7A10 (Homo sapiens) (UniProt O76100)
Chain of OR7A10 (Homo sapiens) (O76100 whole entry): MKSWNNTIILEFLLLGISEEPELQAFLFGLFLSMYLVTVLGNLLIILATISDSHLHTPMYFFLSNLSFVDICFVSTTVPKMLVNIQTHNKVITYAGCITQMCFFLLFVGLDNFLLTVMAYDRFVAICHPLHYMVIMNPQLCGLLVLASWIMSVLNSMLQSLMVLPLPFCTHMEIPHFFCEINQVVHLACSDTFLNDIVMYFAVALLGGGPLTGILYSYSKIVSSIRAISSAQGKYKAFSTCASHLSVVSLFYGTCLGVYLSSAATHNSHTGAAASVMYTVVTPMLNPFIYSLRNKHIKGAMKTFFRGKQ
Method in brief: as §1

OR7A17 (Homo sapiens) = OR7A17 (Homo sapiens) (UniProt O14581)
Chain of OR7A17 (Homo sapiens) (O14581 whole entry): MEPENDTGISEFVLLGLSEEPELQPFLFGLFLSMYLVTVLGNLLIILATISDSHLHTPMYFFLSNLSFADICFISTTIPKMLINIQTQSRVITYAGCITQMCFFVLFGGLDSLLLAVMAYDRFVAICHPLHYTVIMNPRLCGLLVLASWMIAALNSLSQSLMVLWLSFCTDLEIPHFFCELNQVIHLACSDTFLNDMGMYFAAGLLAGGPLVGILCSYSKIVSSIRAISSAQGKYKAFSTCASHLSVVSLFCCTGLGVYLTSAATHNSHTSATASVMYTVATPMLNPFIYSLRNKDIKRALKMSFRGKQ
Method in brief: as §1

OR7A5 (Homo sapiens) = OR7A5 (Homo sapiens) (UniProt Q15622)
Chain of OR7A5 (Homo sapiens) (Q15622 whole entry): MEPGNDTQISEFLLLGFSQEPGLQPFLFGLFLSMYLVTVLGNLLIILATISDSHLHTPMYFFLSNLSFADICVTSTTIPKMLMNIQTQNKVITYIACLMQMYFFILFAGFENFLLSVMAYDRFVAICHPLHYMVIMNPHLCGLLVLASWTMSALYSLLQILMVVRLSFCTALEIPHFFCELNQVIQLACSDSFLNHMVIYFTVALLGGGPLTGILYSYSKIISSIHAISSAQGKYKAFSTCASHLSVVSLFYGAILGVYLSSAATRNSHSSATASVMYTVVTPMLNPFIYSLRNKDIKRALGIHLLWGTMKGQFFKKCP
Method in brief: as §1

OR7C1 (Homo sapiens) = OR7C1 (Homo sapiens) (UniProt O76099)
Chain of OR7C1 (Homo sapiens) (O76099 whole entry): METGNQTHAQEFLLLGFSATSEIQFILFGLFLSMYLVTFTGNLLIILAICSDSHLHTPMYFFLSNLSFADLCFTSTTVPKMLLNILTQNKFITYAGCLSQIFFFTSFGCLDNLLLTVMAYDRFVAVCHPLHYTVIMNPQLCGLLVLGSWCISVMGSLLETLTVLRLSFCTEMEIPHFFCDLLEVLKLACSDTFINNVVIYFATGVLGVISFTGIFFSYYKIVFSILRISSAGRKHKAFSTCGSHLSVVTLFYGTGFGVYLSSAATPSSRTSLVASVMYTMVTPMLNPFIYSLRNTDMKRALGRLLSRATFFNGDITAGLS
Method in brief: as §1

OR7C2 (Homo sapiens) = OR7C2 (Homo sapiens) (UniProt O60412)
Chain of OR7C2 (Homo sapiens) (O60412 whole entry): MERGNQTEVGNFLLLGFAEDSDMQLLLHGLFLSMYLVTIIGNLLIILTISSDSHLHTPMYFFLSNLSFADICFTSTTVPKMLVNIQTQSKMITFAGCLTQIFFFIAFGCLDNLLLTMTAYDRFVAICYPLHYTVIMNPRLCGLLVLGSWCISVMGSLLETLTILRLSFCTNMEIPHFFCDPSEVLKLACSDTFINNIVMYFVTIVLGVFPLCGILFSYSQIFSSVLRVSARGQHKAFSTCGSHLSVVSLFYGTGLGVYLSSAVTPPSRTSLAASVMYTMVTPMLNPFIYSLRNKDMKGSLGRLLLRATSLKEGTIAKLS
Method in brief: as §1

OR7D2 (Homo sapiens) = OR7D2 (Homo sapiens) (UniProt Q96RA2)
Chain of OR7D2 (Homo sapiens) (Q96RA2 whole entry): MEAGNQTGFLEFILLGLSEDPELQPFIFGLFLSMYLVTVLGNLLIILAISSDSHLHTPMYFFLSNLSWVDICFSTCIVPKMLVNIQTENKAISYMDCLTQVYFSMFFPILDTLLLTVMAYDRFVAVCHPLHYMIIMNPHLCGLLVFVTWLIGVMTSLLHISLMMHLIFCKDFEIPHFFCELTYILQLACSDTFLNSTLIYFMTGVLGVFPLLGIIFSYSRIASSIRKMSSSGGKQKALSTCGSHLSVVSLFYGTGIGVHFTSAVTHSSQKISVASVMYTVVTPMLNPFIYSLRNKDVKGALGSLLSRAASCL
Method in brief: as §1

OR7E24 (Homo sapiens) = OR7E24 (Homo sapiens) (UniProt Q6IFN5)
Chain of OR7E24 (Homo sapiens) (Q6IFN5 whole entry): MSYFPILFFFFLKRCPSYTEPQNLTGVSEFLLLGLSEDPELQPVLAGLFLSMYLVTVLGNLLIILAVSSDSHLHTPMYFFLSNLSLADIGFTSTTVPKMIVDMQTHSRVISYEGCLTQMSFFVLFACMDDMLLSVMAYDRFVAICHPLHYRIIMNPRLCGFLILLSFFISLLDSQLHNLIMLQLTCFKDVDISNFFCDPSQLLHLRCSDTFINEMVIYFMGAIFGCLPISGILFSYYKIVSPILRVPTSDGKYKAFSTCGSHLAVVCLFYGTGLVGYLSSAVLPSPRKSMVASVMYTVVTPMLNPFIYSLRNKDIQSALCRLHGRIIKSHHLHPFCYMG
Method in brief: as §1

OR7G1 (Homo sapiens) = OR7G1 (Homo sapiens) (UniProt Q8NGA0)
Chain of OR7G1 (Homo sapiens) (Q8NGA0 whole entry): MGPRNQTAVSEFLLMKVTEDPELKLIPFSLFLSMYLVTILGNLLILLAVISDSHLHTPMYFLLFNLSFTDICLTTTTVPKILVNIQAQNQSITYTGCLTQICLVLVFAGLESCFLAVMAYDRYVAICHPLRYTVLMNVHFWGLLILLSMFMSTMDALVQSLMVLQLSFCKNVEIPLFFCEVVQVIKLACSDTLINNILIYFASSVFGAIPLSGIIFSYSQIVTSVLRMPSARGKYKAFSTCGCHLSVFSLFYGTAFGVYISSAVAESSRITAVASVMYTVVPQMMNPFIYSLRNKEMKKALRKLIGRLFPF
Method in brief: as §1

OR7G2 (Homo sapiens) = OR7G2 (Homo sapiens) (UniProt Q8NG99)
Method in brief: as §1

OR7G3 (Homo sapiens) = OR7G3 (Homo sapiens) (UniProt Q8NG95)
Chain of OR7G3 (Homo sapiens) (Q8NG95 whole entry): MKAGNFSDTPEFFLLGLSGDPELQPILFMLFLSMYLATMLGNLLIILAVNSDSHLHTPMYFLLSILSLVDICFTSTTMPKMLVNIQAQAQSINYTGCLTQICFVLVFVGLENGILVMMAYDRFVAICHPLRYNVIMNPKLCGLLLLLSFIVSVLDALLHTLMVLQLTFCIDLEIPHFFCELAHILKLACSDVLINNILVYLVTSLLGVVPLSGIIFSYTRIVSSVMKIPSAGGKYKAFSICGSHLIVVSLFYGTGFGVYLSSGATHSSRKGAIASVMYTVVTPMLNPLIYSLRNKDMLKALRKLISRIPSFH
Method in brief: as §1

OR8A1 (Homo sapiens) = OR8A1 (Homo sapiens) (UniProt Q8NGG7)
Chain of OR8A1 (Homo sapiens) (Q8NGG7 whole entry): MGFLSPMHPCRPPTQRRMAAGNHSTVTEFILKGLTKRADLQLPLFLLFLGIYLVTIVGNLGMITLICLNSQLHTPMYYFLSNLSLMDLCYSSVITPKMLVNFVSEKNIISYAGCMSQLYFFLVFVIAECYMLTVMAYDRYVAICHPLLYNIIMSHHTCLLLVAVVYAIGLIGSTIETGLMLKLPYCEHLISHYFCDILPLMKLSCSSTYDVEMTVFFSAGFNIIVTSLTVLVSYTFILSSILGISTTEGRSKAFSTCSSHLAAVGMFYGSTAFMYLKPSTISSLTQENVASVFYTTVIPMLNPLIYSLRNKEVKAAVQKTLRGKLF
Method in brief: as §1

OR7A5 M81I = system: OR7A5 M81I
Chain of OR7A5 M81I (as listed by the source, stated change not applied): as the sequence (Q15622 whole entry) above, with M81I counted along it
Method in brief: as §1

OR7C1 V126I E171K = system: OR7C1 V126I E171K
Method in brief: as §1

OR7D4 R88W = system: OR7D4 R88W
Chain of OR7D4 R88W (as listed by the source, stated change not applied): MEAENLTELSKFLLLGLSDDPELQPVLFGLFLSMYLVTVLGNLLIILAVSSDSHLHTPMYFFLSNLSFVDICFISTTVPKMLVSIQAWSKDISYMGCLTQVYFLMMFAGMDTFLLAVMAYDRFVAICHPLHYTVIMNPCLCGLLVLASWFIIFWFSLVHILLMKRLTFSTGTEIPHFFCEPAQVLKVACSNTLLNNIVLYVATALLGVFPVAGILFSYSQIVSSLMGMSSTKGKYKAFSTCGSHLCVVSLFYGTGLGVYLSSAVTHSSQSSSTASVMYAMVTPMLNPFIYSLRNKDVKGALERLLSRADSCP
Method in brief: as §1

OR7G2 = system: OR7G2
Chain of OR7G2 (as listed by the source): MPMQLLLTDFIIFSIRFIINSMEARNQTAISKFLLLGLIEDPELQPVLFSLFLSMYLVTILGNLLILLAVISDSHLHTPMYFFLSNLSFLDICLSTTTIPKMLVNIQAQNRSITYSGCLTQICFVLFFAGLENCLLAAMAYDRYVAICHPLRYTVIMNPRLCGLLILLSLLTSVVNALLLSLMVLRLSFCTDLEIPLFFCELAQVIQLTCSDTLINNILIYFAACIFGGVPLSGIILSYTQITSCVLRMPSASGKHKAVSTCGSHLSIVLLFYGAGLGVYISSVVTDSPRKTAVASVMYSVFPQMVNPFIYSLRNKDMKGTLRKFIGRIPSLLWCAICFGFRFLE
Method in brief: as §1

OR7G3 M29V = system: OR7G3 M29V
Chain of OR7G3 M29V (as listed by the source, stated change not applied): as the sequence (Q8NG95 whole entry) above, with M29V counted along it
Method in brief: as §1

Measured: odorant receptor agonist call

C=C(C)C1CCC2(C)OOC(C1)O2 (stereo not given)
inactive: OR7D4 (Homo sapiens) | OR7D4

Cc1c([N+](=O)[O-])c(C)c([N+](=O)[O-])c(C(C)(C)C)c1[N+](=O)[O-]
inactive: OR6X1 (Homo sapiens) | OR6Y1 (Homo sapiens) | OR7A10 (Homo sapiens) | OR7A17 (Homo sapiens) | OR7A5 (Homo sapiens) | OR7C1 (Homo sapiens) | OR7C2 (Homo sapiens) | OR7D2 (Homo sapiens) | OR7D4 (Homo sapiens) | OR7E24 (Homo sapiens) | OR7G1 (Homo sapiens) | OR7G2 (Homo sapiens) | OR7G3 (Homo sapiens) | OR8A1 (Homo sapiens)

C=CCOC(=O)Cc1ccccc1
inactive: OR6X1 (Homo sapiens) | OR6Y1 (Homo sapiens) | OR7A10 (Homo sapiens) | OR7A17 (Homo sapiens) | OR7A5 (Homo sapiens) | OR7A5 M81I | OR7C1 (Homo sapiens) | OR7C1 V126I E171K | OR7C2 (Homo sapiens) | OR7D2 (Homo sapiens) | OR7D4 (Homo sapiens) | OR7D4 R88W | OR7D4 | OR7E24 (Homo sapiens) | OR7G1 (Homo sapiens) | OR7G2 | OR7G3 (Homo sapiens) | OR7G3 M29V | OR8A1 (Homo sapiens)
